ChEMBL document CHEMBL1687757, “Many chromosomal genes modulate MarA-mediated multidrug resistance in Escherichia coli” (2010)
In brackets after ≈: the same amount, converted by molar mass.

What follows are compounds tested on Escherichia coli (assay: Antibacterial activity against marA-overproducing Escherichia coli CR1000 harboring inactivated ompR gene assessed as MarA-mediated multidrug resistance level by measuring fold change in MIC relative to MarA-deficient Escherichia coli CR2000). Details: not given.
Type: functional
Summary of the method: (§1)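 Each inactivated gene was transferred into both the ΔmarR (CR1000) and the ΔmarRA (CR2000) BW25113 backgrounds. Each derivative was grown overnight in LB and tested by Etest on Mueller-Hinton plates, read after 20 h at 37°C, against cefoxitin, norfloxacin, chloramphenicol and minocycline. The MarA-mediated level compares the MIC in the ΔmarR derivative with the MIC in the matching ΔmarRA derivative.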
Work on `CCn1cc(C(=O)O)c(=O)c2cc(F)c(N3CCNCC3)cc21` [NORFLOXACIN] yielded an Activity of 77%.

What follows are compounds tested on Escherichia coli (assay: Antibacterial activity against MarA-overexpressing Escherichia coli CR1000 after 20 hrs by Etest method). Details: CR1000, 20 h.
Type: functional
Summary of the method: (§2)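 MICs by Etest strips on Mueller-Hinton plates, following the manufacturer's specifications. Cells came from overnight liquid cultures in LB at 37°C with agitation. Plates were read after 20 h at 37°C. Antibiotics tested were cefoxitin, norfloxacin, chloramphenicol and minocycline.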
`CCn1cc(C(=O)O)c(=O)c2cc(F)c(N3CCNCC3)cc21` [NORFLOXACIN] showed an MIC of 0.21 µg/mL (≈ 0.658 µM).

What follows are compounds tested on Escherichia coli (assay: Antibacterial activity against marA-overproducing Escherichia coli CR1000 harboring inactivated yfdG gene assessed as MarA-mediated multidrug resistance level by measuring fold change in MIC relative to MarA-deficient Escherichia coli CR2000). Details: not given.
Type: functional
Summary of the method: as §1
In the case of `CCn1cc(C(=O)O)c(=O)c2cc(F)c(N3CCNCC3)cc21` [NORFLOXACIN], the Activity is reported as 91%.

The compounds below were run on Escherichia coli (assay: Antibacterial activity against marA-overproducing Escherichia coli CR1000 harboring inactivated treC gene assessed as MarA-mediated multidrug resistance level by measuring fold change in MIC relative to MarA-deficient Escherichia coli CR2000). Details: not given.
Type: functional
Summary of the method: as §1
`CCn1cc(C(=O)O)c(=O)c2cc(F)c(N3CCNCC3)cc21` [NORFLOXACIN] gave an Activity of 46%.

The compounds below were run on Escherichia coli (assay: Antibacterial activity against marA-overproducing Escherichia coli CR1000 harboring inactivated yibLp gene assessed as MarA-mediated multidrug resistance level by measuring fold change in MIC relative to MarA-deficient Escherichia coli CR2000). Details: not given.
Type: functional
Summary of the method: as §1
Work on `CCn1cc(C(=O)O)c(=O)c2cc(F)c(N3CCNCC3)cc21` [NORFLOXACIN] yielded an Activity of 68%.

Each compound was assayed on Escherichia coli (assay: Antibacterial activity against marA-overproducing Escherichia coli CR1000 harboring inactivated nikD gene assessed as MarA-mediated multidrug resistance level by measuring fold change in MIC relative to MarA-deficient Escherichia coli CR2000). Details: not given.
Type: functional
Summary of the method: as §1
`CCn1cc(C(=O)O)c(=O)c2cc(F)c(N3CCNCC3)cc21` [NORFLOXACIN] was tested, and the Activity was 68%.

These compounds were tested on Escherichia coli (assay: Antibacterial activity against marA-overproducing Escherichia coli CR1000 harboring inactivated yniDp gene assessed as MarA-mediated multidrug resistance level by measuring fold change in MIC relative to MarA-deficient Escherichia coli CR2000). Details: not given.
Type: functional
Summary of the method: as §1
For `CCn1cc(C(=O)O)c(=O)c2cc(F)c(N3CCNCC3)cc21` [NORFLOXACIN], the Activity was 77%.

What follows are compounds tested on Escherichia coli (assay: Ratio of MIC for marA-overproducing Escherichia coli CR1000 to MIC for MarA-deficient Escherichia coli CR2000). Details: not given.
Type: functional
Summary of the method: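 MICs measured by Etest on Mueller-Hinton plates, read after 20 h at 37°C, for the ΔmarR strain (constitutive chromosomal marA overexpression) and the ΔmarRA strain (BW25113 background), both grown overnight in LB at 37°C. MarA-mediated MDR expressed as the ΔmarR/ΔmarRA MIC ratio.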
With `CCn1cc(C(=O)O)c(=O)c2cc(F)c(N3CCNCC3)cc21` [NORFLOXACIN] the Ratio was 3.1.

Each compound was assayed on Escherichia coli (assay: Antibacterial activity against MarA-deficient Escherichia coli CR2000 after 20 hrs by Etest method). Details: CR2000, 20 h.
Type: functional
Summary of the method: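 Overnight LB-grown cultures (37°C, agitation) of the ΔmarRA strain (BW25113 background) tested on Mueller-Hinton plates with Etest strips per manufacturer's instructions. MIC read after 20 h at 37°C.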
For `CCn1cc(C(=O)O)c(=O)c2cc(F)c(N3CCNCC3)cc21` [NORFLOXACIN], the MIC was 0.07 µg/mL (≈ 0.219 µM).

What follows are compounds tested on Escherichia coli (assay: Antibacterial activity against marA-overproducing Escherichia coli CR1000 harboring inactivated maoC gene assessed as MarA-mediated multidrug resistance level by measuring fold change in MIC relative to MarA-deficient Escherichia coli CR2000). Details: not given.
Type: functional
Summary of the method: as §1
For `CCn1cc(C(=O)O)c(=O)c2cc(F)c(N3CCNCC3)cc21` [NORFLOXACIN], the Activity was 61%.

Each compound was assayed on Escherichia coli (assay: Antibacterial activity against wild-type Escherichia coli BW25113 after 20 hrs by Etest method). Details: BW25113, 20 h.
Type: functional
Summary of the method: as §2
`CCn1cc(C(=O)O)c(=O)c2cc(F)c(N3CCNCC3)cc21` [NORFLOXACIN] showed an MIC of 0.09 µg/mL (≈ 0.282 µM).

These compounds were tested on Escherichia coli (assay: Antibacterial activity against marA-overproducing Escherichia coli CR1000 harboring inactivated hns gene assessed as MarA-mediated multidrug resistance level by measuring fold decrease in MIC relative to MarA-deficient Escherichia coli CR2000). Details: not given.
Type: functional
Parameters: scale not given: the % may be the effect or the level left
Summary of the method: as §1
`CCn1cc(C(=O)O)c(=O)c2cc(F)c(N3CCNCC3)cc21` [NORFLOXACIN] gave an Activity of 23%.

What follows are compounds tested on Escherichia coli (assay: Antibacterial activity against marA-overproducing Escherichia coli CR1000 harboring inactivated ynfE gene assessed as MarA-mediated multidrug resistance level by measuring fold change in MIC relative to MarA-deficient Escherichia coli CR2000). Details: not given.
Type: functional
Summary of the method: as §1
In the case of `CCn1cc(C(=O)O)c(=O)c2cc(F)c(N3CCNCC3)cc21` [NORFLOXACIN], the Activity is reported as 68%.

These compounds were tested on Escherichia coli (assay: Antibacterial activity against marA-overproducing Escherichia coli CR1000 harboring inactivated tolC gene assessed as MarA-mediated multidrug resistance level by measuring fold decrease in MIC relative to MarA-deficient Escherichia coli CR2000). Details: not given.
Type: functional
Parameters: scale not given: the % may be the effect or the level left
Summary of the method: as §1
`CCn1cc(C(=O)O)c(=O)c2cc(F)c(N3CCNCC3)cc21` [NORFLOXACIN] gave an Activity of 0%.
